This is an account of results in PubChem BioAssay AID1451 (NMMLSC, 2008).

Some of the results follow. Unmarked numbers belong to inactive results. Activity calls are given as the source filed them.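 The calls were made as follows: active = inhibition of pump activity above 50%; inactive = the rest.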

Sequence of ATP-dependent translocase ABCB1 (Homo sapiens) (P08183 whole entry, looked up): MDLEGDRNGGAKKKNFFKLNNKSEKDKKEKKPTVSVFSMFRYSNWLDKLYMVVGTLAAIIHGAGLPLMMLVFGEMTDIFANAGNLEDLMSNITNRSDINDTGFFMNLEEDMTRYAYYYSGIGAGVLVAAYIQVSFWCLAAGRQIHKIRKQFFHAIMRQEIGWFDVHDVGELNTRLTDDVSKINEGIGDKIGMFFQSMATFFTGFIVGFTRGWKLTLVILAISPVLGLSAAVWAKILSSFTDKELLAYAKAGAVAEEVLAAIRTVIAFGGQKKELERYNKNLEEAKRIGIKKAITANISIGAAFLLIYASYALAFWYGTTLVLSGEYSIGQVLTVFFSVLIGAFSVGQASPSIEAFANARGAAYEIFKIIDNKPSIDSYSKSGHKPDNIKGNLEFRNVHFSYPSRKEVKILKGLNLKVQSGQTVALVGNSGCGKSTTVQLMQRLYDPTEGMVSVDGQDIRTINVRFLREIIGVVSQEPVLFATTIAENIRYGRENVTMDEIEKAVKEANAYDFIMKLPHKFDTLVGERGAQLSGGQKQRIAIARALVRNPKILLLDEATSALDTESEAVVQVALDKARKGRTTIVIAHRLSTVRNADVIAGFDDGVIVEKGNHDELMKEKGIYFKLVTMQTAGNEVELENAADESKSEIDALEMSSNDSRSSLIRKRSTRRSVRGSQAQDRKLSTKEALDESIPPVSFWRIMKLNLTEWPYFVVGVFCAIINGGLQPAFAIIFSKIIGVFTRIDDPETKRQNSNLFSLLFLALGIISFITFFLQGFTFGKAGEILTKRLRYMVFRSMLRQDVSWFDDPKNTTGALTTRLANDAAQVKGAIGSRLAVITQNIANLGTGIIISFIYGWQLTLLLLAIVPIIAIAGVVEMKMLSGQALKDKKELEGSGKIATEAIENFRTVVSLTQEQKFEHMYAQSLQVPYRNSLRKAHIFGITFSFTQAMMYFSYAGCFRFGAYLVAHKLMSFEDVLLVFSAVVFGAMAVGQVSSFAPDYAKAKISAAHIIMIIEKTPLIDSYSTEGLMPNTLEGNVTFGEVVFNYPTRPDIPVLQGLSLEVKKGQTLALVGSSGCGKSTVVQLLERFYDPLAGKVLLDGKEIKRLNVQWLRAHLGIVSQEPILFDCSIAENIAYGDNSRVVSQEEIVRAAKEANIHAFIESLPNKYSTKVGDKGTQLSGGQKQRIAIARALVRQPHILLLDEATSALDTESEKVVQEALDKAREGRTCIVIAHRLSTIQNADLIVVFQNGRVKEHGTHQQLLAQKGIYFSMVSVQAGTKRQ

The target of the assay is ATP-dependent translocase ABCB1 (Homo sapiens) (UniProt P08183). Description: ABCB1 efflux pump inhibitors, confirmation, cell-based, single point, ABCG2 counter-screen (AID 1451).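 Also: 0% = DMSO and 100% = nicardipine full pump inhibition.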 Particulars: CCRF-Adr cells, JC-1 efflux, flow cytometry; at 6.6 µM; stronger effect = higher value. The method, boiled down:
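Material – ABCB1-expressing CCRF-Adr cells · Quantity – 3 million cells per mL final in well · Reagent – JC-1 substrate · Dosing – single test-compound dose, 6.6 µM final · Schedule – 10 min exposure, 25 °C · Technique – flow cytometry, 530 nm emission · Benchmarks – nicardipine as high control, DMSO as low control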
On the technique in general: A counterscreen serves to expose hits that act by an unwanted route or on another target.
Broadly, the inhibition is the drop in the measured response relative to a control, in per cent. As to `Cc1c(CCOC(=O)CC23CC4CC(CC(C)(C4)C2)C3)sc[n+]1Cc1ccc([N+](=O)[O-])cc1`, the inhibition was 0.26%. Next, `C/C(=N\Nc1ncc(Cl)cc1Cl)c1ccc(S(=O)(=O)NCc2ccco2)cc1`: 1.61%. Next, `Cc1cccc2cc(CN(Cc3cccs3)C(c3nnnn3C3CCCC3)C(C)C)c(=O)[nH]c12` (stereo not drawn): 61.6% (active); `CCN1/C(=C/c2ccc3ccc(C)cc3[n+]2CC)Sc2ccccc21`: -9.15%; `CCOCC(=O)Nc1sc2c(c1C(=O)OCC)CCCC2`: 2.32%.

Consider `COc1ccc(C)cc1NC(=O)C(Sc1ccccc1)c1ccccc1` (stereo not drawn), for which the inhibition was 3.76%. Next, `CCOC(=O)c1sc(NC(=O)CSc2nnc(-c3ccco3)o2)c(C(=O)OCC)c1C`: 15.2%; `C=CCn1c(SCCOc2ccc(OC)cc2)nnc1C(NC(=O)c1ccc(OC)cc1)C(C)C` (stereo not drawn): 23.6%; `Cc1ccc(OCC(O)CN2CCN(CC(O)COc3ccc(C)cc3Cl)CC2)c(Cl)c1` (stereo not drawn): 17.1%. For `COc1cccc(NC(=O)c2ccc(Cn3cc([N+](=O)[O-])cn3)o2)c1`, the inhibition is -0.63%. As for `O=C(Cc1c[nH]c2ccccc12)N/N=C/c1cccc(F)c1`, the inhibition is -0.99%. On to `COc1ccc(-n2c(C)cc(C(=O)COC(=O)c3cc(OC)c(OC)cc3NC(=O)c3cccs3)c2C)cc1`, for which the inhibition is 3%.

`Cc1ccc(-n2c(SCC(=O)Nc3ncc(Cl)cc3Cl)nc3ccccc32)cc1`: the inhibition is 41.2%.
